{"source": "paper PMC7323501", "about": "(Inorganic chemistry, 2019)", "key": {"[1]": {"settings": "cited from earlier work"}, "[2]": {"settings": "previously shown; cited from earlier work"}, "[3]": {"experiment": "DPPH radical scavenging assay", "settings": "1–1500 μM, MeOH, 30 min, n = 3", "in_short": "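Test compound stocks (5 mM, MeOH) were diluted and mixed 1:1 with DPPH stock (150 μM in MeOH), giving final compound 1–1500 μM. Plates were incubated 30 min in the dark at room temperature and read at 516 nm. BHT served as reference antioxidant, and DPPH plus MeOH as the control. Each concentration was run in triplicate, with results normalised to control as % DPPH quenched.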"}, "HT-22 cells": {"test_system": "HT-22 cells", "experiment": "Cytoprotection against H2O2 in HT-22 cells, WST-8 assay", "type": "cell-based, mouse", "settings": "then 600 μM H2O2 4 h", "in_short": "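HT-22 cells were pretreated with or without test compound (0.1–100 μM) for 24 h, then exposed to 600 μM H2O2 for 4 h. Viability was read by WST-8 reduction (2 h incubation, A450). Values are mean ± SD, n = 6, and significance was tested against the H2O2-only group.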"}, "Nrf2": {"test_system": "Nrf2", "experiment": "Nrf2 expression by Western blot in HT-22 cells", "type": "cell-based, mouse", "settings": "HT-22, 1 μM, 24 h"}, "Nrf2 pathway": {"test_system": "Nrf2 pathway", "settings": "human blood–brain barrier CMEC/D3 cells; cited from earlier work"}, "[4]": {"experiment": "CCA assay: copper/ascorbate redox cycling, hydroxyl radical production", "settings": "1 equiv (10 μM) vs copper(II) 10 μM, ascorbate 300 μM, CCA 100 μM, pH 7.4", "in_short": "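Cu(II)/ascorbate hydroxyl-radical model in PBS (pH 7.4) with Desferal (1 μM); CuSO4 in water. Addition order is buffer, CCA (100 μM), Desferal, test compound (0.5 equiv = 5 μM or 1 equiv = 10 μM), Cu(II) (10 μM), then ascorbate (300 μM). The read-out is 7-hydroxy-CCA fluorescence (λex 395 nm, λem 450 nm). Triplicate.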"}}, "note": "Like-named read-outs stand apart in the source and are kept apart here.", "data": [{"molecule": "c1cc2nc(c1)CNCCNCCNC2", "note": "[L1]", "values": [{"measurement": "log K1^H", "setting": "[1]; I = 0.15 M NaCl, T = 298 K", "result": 11.37}, {"measurement": "log K2^H", "setting": "[1]; I = 0.15 M NaCl, T = 298 K", "result": 8.22}, {"measurement": "log K3^H", "setting": "[1]; I = 0.15 M NaCl, T = 298 K", "result": 1.61}, {"measurement": "pI", "setting": "[1]; I = 0.15 M NaCl, T = 298 K", "result": ">11.37"}, {"measurement": "DPPH^• radical scavenging activity", "setting": "[2]", "result": "lack of radical scavenging activity"}]}, {"molecule": "Oc1cc2nc(c1)CNCCNCCNC2", "note": "[L2]", "values": [{"measurement": "DPPH^• radical scavenging response", "setting": "[3]", "result": "strong response"}, {"measurement": "reactivity with ABTS", "setting": "ABTS radical reactivity", "result": "little to no reactivity"}, {"measurement": "cell viability after H2O2", "setting": "HT-22 cells; HT-22, 1 μM pretreatment 24 h, mean ± SD, n = 6", "result": "70.1 ± 9.8", "unit": "%"}, {"measurement": "cell viability after H2O2", "setting": "HT-22 cells; HT-22, 0.1, 10 and 100 μM pretreatment 24 h", "result": "did not improve the cell viability"}, {"measurement": "expression level of Nrf2", "setting": "Nrf2", "result": "significantly increase the expression level of Nrf2"}, {"measurement": "log K1^H", "setting": "[1]; I = 0.15 M NaCl, T = 298 K", "result": 11.56}, {"measurement": "log K2^H", "setting": "[1]; I = 0.15 M NaCl, T = 298 K", "result": 9.05}, {"measurement": "log K3^H", "setting": "[1]; I = 0.15 M NaCl, T = 298 K", "result": 5.45}, {"measurement": "log K4^H", "setting": "[1]; I = 0.15 M NaCl, T = 298 K", "result": 1.68}, {"measurement": "pI", "setting": "[1]; I = 0.15 M NaCl, T = 298 K", "result": 10.31}, {"measurement": "Nrf2 pathway activation", "setting": "Nrf2 pathway", "result": "could activate the Nrf2 pathway"}]}, {"molecule": "CCN(CC)Cc1cccc(CN(CC)CC)n1", "note": "[2,6-bis[(diethylamino)methyl]pyridine]", "values": [{"measurement": "inhibition of CCA conversion to fluorescent hydroxy-CCA", "setting": "[4]", "result": "failed to give any indication of the prevention of copper redox cycling"}]}, {"molecule": "Cc1cc(C(C)(C)C)c(O)c(C(C)(C)C)c1", "note": "[BHT, 2,6-Di-tert-butyl-4-methylphenol, reference compound]", "values": [{"measurement": "DPPH^• radical scavenging response", "setting": "[3]", "result": "rapid decrease in the DPPH^• absorbance band"}]}, {"molecule": "C1CNCCNCCNCCN1", "note": "[cyclen, reference compound]", "values": [{"measurement": "log K1^H", "setting": "[1]; I = 0.15 M NaClO4", "result": 10.66}, {"measurement": "log K2^H", "setting": "[1]; I = 0.15 M NaClO4", "result": 9.69}, {"measurement": "log K3^H", "setting": "[1]; I = 0.15 M NaClO4", "result": 1.41}, {"measurement": "pI", "setting": "[1]; I = 0.15 M NaClO4", "result": "> 10.66"}]}]}
